# High-throughput results from PubChem.
# DNA FID counter – compounds displacing fluorescent DNA intercalator, primary screen, artefact control for HCV NS3 helicase inhibitor project, biochemical, FID fluorescence. DNA fluorescent intercalator displacement. 290,000 tested, 0.17% active. inhibition, % at 7.9 µM; in the data active means inhibition above about 37%;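 further: higher means more ethidium bromide displaced from hairpin DNA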
# ZTA DNA inh – counter-screen for EBNA-1 inhibitors: inhibitors of Epstein-Barr virus ZTA; P03206; ZTA-DNA binding, fluorescence polarization; inhibition, % at 11 µM; 320,000 tested, 0.15% active; AID 2234; in the data active means inhibition above about 33%
# Target sequence (P03206 whole entry, looked up): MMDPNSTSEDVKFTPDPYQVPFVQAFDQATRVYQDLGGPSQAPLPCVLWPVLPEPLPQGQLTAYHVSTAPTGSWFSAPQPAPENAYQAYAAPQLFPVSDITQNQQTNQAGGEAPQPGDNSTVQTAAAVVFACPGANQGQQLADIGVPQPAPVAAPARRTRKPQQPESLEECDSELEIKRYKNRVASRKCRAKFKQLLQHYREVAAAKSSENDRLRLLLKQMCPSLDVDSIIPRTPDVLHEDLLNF
# NR3A LBD binder – binders of NR3A ligand-binding domain, primary screen, biophysical, differential scanning fluorimetry, uHTS; Tm shift relative to glycine control, % at 25 µM; 340,000 tested, 2.5% active; NR3A LBD differential scanning fluorimetry, Tm shift; 0% = protein alone, 100% = glycine-bound protein;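 active means melting temperature shift of at least 10% of the positive control shift, at one fixed dose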
# NS3 helicase inh – inhibitors of HCV NS3 helicase, primary screen, biochemical, Cy5 molecular beacon fluorescence | Hepatitis C virus NS3 helicase | NS3 helicase DNA unwinding | inhibition, % at 10.9 µM | 290,000 tested, 0.56% active | AID 1800, 2009;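 active means inhibition above the mean of all tested compounds plus 3 SD, set per campaign, cut at about 35% in these data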
#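 System: NS3 helicase fragment of HCV / Schedule: 1 h at 25 °C / Control set: DMSO alone as 0% and 110 µM thioflavine S as 100% / Reagent: Cy5/quencher beacon DNA duplex and ATP to start / Technique: Cy5 fluorescence / Replication: singlicate / Evaluation: % inhibition of end-to-start signal ratio versus controls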
# FGF22 binding – binders of human FGF22 protein, primary screen, FGF22 synaptogenesis inhibitor project, biophysical, thermal shift, single point; recombinant FGF22 thermal shift, SYPRO orange fluorescence; percent of sucrose octasulfate shift, DMSO zero; activity (Tm shift, normalised), % at 9.99 µM; 340,000 tested, 1.5% active;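 active means mean Tm shift, scaled 0 neutral to 100 positive control, at about 1.3% or above, every replicate too, limit read from the data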
# Target sequence (Q9HCT0 whole entry, looked up): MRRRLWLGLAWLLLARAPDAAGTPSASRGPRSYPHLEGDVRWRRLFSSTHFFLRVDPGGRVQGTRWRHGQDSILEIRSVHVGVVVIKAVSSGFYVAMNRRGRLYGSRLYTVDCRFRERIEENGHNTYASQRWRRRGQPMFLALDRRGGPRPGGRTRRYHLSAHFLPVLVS
# EBNA-1 inhibitor – EBNA-1 DNA-binding inhibitors, primary screen, biochemical, fluorescence polarization. inhibition, % at 14.8 µM. 300,000 tested, 0.34% active. AID 1950, 2009; in the data active means inhibition above about 28%
# Numbers stand for hits; - = inactive; . = no result given. A selection: hits, their analogues and other compounds. The true share with any hit is near 3.6%.
SMILES,DNA FID counter,ZTA DNA inh,NR3A LBD binder,NS3 helicase inh,FGF22 binding,EBNA-1 inhibitor
O=C1C2C3C=CC(c4ccccc4)(C2C(=O)N1c1cccc(Cl)c1)C1C(=O)N(c2cccc(Cl)c2)C(=O)C31 (configuration not stated),-,-,23,-,.,-
Cc1cccc(C(=O)N2CCCC(N3CCN(c4cccc(Cl)c4)CC3)C2)n1 (configuration not stated),-,-,13,-,-,-
CO[C@H]1CN(C)C(=O)c2ccc(NC(=O)Nc3ccc(Cl)cc3)cc2OC[C@@H](C)N(C(=O)Nc2c(C)noc2C)C[C@@H]1C,.,.,.,.,-,.
CC(=O)Nc1ccc(/C=N/Nc2nc3ccccc3s2)cc1,-,.,16,-,-,.
COc1cc(Br)cc(/C=N/NC(=O)Cc2ccc(C(F)(F)F)cc2[N+](=O)[O-])c1O,-,-,25,-,-,-
C[C@H](CO)N1C[C@H](C)[C@H](CN(C)C(=O)Nc2ccc3c(c2)OCO3)Oc2ccc(NC(=O)NC3CCCCC3)cc2C1=O,.,.,.,.,-,.
Cc1ccc(-c2ccc3c(c2)O[C@H](CN(C)Cc2cccnc2)[C@@H](C)CN([C@@H](C)CO)S3(=O)=O)cc1,.,.,.,.,-,.
O=C(Nc1ccc(Cl)cn1)c1ccc(-c2cc(Cl)ccc2Cl)o1,-,-,16,-,.,-
CCC(=O)N1C[C@H]2[C@@H](c3ccccc31)[C@H](CO)N2C(=O)Nc1ccccc1,.,.,.,.,-,.
Cc1cc(C)cc(NC(=O)c2ccc(NC(=O)c3ccco3)cc2)c1,-,-,18,-,-,-
O=C(NN1C(=O)/C(=C/c2ccc(O)c([N+](=O)[O-])c2)SC1=S)c1ccccc1Cl,-,-,-,-,.,-
CC(C)NC(=O)N(C)C[C@@H]1OCCCC[C@@H](C)Oc2ccc(NS(=O)(=O)c3ccc(F)cc3)cc2C(=O)N([C@@H](C)CO)C[C@@H]1C,.,.,.,.,-,.
Cc1cc2ccccc2nc1SCC(=O)NC1CCCC1,-,-,-,-,43.0,-
CSC1=NC(=O)/C(=C/c2ccc(SC)cc2)S1,-,-,-,-,43,-
C#CCOCCOCCOCCNc1nc(N2CCOCC2)nc(N2CCN(C(=O)[C@H](Cc3cc4ccccc4[nH]3)n3cc([C@@H](N)C(C)CC)nn3)CC2)n1 (some centres not stated),-,-,-,-,-,-
COc1ccc2c3c(n(C)c2c1)[C@H](CO)N(C)CC31CCN(CC2CC2)CC1,.,.,.,.,-,.
O=C(O)C[C@H]1C[C@@H]2c3cc(NC(=O)CC4CC4)ccc3O[C@@H]2[C@@H](CO)O1,.,.,.,.,-,.
S=c1[nH]nc(-c2cccc(Cl)c2)n1Cc1ccccc1,-,-,-,-,.,-
O=C(CCN1C(=O)/C(=C/c2ccc(F)cc2)SC1=S)NCCc1ccc(O)cc1,-,-,16,-,-,-
OC(COCC(F)(F)C(F)(F)C(F)(F)C(F)F)Cn1c2ccccc2c2ccccc21 (configuration not stated),-,-,29,-,-,-
CCCC(=O)Oc1ccc2c(C)cc(=O)oc2c1,-,-,-,-,-,-
Cc1ccc(-c2ccnc(=S)[nH]2)cc1,-,-,10,-,-,-
CC(=O)Nc1cccc(NC(=O)CS(=O)(=O)c2cn(CC(=O)N3CCOCC3)c3ccccc23)c1,-,-,-,-,43,-
COCC(=O)Nc1ccc2c(c1)C(=O)N(C)C[C@@H](OC)[C@@H](C)CN(Cc1ccccc1OC)[C@H](C)CO2,.,.,.,.,-,.
Cc1ccc(S(=O)(=O)Nc2cccc(-c3ccc(N4CCCCCC4)nn3)c2)cc1C,-,-,-,-,-,-
SMILES,DNA FID counter,ZTA DNA inh,NR3A LBD binder,NS3 helicase inh,FGF22 binding,EBNA-1 inhibitor
Cc1ccc(Nc2cc(C)nn2-c2nc(C)cc(C)n2)cc1,-,-,-,-,.,-
COc1ccc2c3c(n(C)c2c1)[C@H](CO)N(C(=O)NC(C)C)CC31CCN(CC2CCCC2)CC1,.,.,.,.,-,.
CCc1ccc(-c2cc(C)no2)cc1S(=O)(=O)Nc1ccc(Cl)cn1,-,-,-,-,-,-
COc1cccc(-c2nnc(SC(C(=O)c3c[nH]c4ccccc34)c3ccccc3)n2C)c1 (configuration not stated),-,-,-,-,43,-
COC(=O)CN1C(=S)N(c2ccc(Cl)cc2)C(=O)C1CC(=O)Nc1ccc(Cl)cc1 (configuration not stated),-,-,20,-,.,-
COc1ccc(-c2cnc3nc(/N=C/N(C)C)nn3c2/N=C/N(C)C)cc1,-,-,-,-,43,-
C/C(=N\Nc1ccc([N+](=O)[O-])cc1)c1ccc2c(c1)OCO2,-,-,23.0,-,.,-
O=C(NNC(=O)c1cccs1)c1ccc(F)cc1,-,-,-,-,43.1,-
COC(=O)c1sc(NC(=O)CC(C)C)c(C(=O)OC)c1C,-,-,21.1,-,.,-
Nc1cccc(-c2cn3cccnc3n2)c1,-,-,-,-,43,-
COc1ccc(NC(=O)c2cn(-c3ccccc3)nc2-c2cc3ccccc3o2)cc1,-,-,11,-,.,-
C/C(=N\NC(=O)CCc1c[nH]c2ccccc12)c1ccc([N+](=O)[O-])cc1,-,-,22.1,-,43.7,-
CC(=O)c1ccc(NC(=O)c2ccc(NC(=O)c3ccco3)cc2)cc1,-,-,13,-,.,-
Cc1cc(N2CCN(C)CC2)nc2ccc(NC(=S)N3CCN(c4ccc(Cl)cc4)CC3)cc12,45.8,-,-,-,-,-
CS(=O)(=O)c1ccc2nc(NC(=O)Nc3ccc(Cl)c(Cl)c3)sc2c1,-,-,31,-,.,-
C[C@@H]1CCCCO[C@H](CN(C)C(=O)NC2CCCCC2)[C@H](C)CN([C@H](C)CO)C(=O)c2cc(NS(=O)(=O)c3ccccc3)ccc2O1,.,.,.,.,-,.
C[C@H](CO)N1C[C@H](C)[C@@H](CN(C)Cc2ccc(C(=O)Nc3ccccc3N)cc2)Oc2ccc(NC(=O)Cc3ccccc3)cc2CC1=O,.,.,.,.,-,.
Clc1ccc(-c2nnc(CNC3CC3)o2)cc1,-,-,-,-,43,-
O=[N+]([O-])c1ccc(S(=O)(=O)Nc2ccc(-c3ccc(N4CCOCC4)nn3)cc2)cc1,.,-,-,.,-,-
CN(C)C(=O)c1cc(C(=O)c2ccccc2Cl)c[nH]1,-,-,-,-,43,-
O=C(C[C@H]1CC[C@@H]2[C@H](COC[C@@H](O)CN2C(=O)Nc2ccc(F)cc2)O1)NCC1CC1,.,.,.,.,-,.
C[C@H](CO)N1C[C@H](C)[C@@H](CN(C)Cc2ccc(Cl)c(Cl)c2)Oc2ccc(NS(=O)(=O)c3cn(C)cn3)cc2CC1=O,.,.,.,.,-,.
CCOc1cc(NC(=S)NCCCN2CCOCC2)c(OCC)cc1NC(=O)c1cccc(C)c1,-,-,-,-,-,-
CC(=O)N1[C@@H]2c3ccc(C4=CCCCC4)c(=O)n3C[C@@H]2[C@@H](CO)[C@@H]1C(=O)N1CCCCC1,.,.,.,.,-,.
N#C[C@@H]1[C@@H](c2ccccc2-c2cccc(F)c2)[C@H](CO)N1C(=O)C1CCC1,.,.,.,.,-,.
